Data set [1] is filed under the species Mus musculus. Put plainly: Tested for tremorolytic activity in mice, expressed as dose required to double the dose of oxotremorine inducing a predetermined (grade 2) tremor intensity. The class given is functional. The method in brief:
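Antagonist given i.p. to groups of six or more mice at four linearly spaced doses including zero, 15 min before i.v. oxotremorine (log dose series, 0.1 log spacing). Median oxotremorine dose evoking grade 2 tremor estimated by Dixon up-and-down method, tremor scored visually over first 5 min. The antagonist dose doubling that median dose was found by linear regression.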

Data set [2] is described as follows: Acute toxicity in mice. Type of data set: organism-based. Conditions: mouse, in vivo. In short, it runs like this:
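Mice given compound intravenously; LD50 determined by the up and down method for small samples. Mortality counted at 15 min.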

The nature of data set [3]: Tested for its effect on contraction of frog rectus abdominis muscle, expressed as equipotent molar ratio relative to carbamylcholine. Type of data set: functional. The method in brief:
(§1)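 Rana pipiens rectus abdominis held at 20 °C in aerated Clark-Ringer solution, pH 7.4. Each drug concentration applied for 5 min. Equipotent molar ratio relative to carbachol determined in three-point assays.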

Data set [4] deals with T1, Muscarinic acetylcholine receptor (Homo sapiens) (UniProt P20309+P08173+P11229+P08172+P08912). Put plainly: Tested for agonist activity at muscarinic receptor in guinea pig ileum, expressed as equipotent molar ratio relative to carbamylcholine. The class given is functional, tissue-based. Conditions: Cavia porcellus.
The target of data set [5] is T1, Muscarinic acetylcholine receptor (Homo sapiens). Put plainly: Tested for agonist activity at Muscarinic acetylcholine receptor in guinea pig ileum. Type of data set: functional, tissue-based. Conditions: Cavia porcellus, target entry is the homologue from another species.
Data set [6] is filed under the species Mus musculus. Put plainly: Tested for mydriatic activity in mice, expressed as the dose required to cause half-maximal pupillary dilation. The class given is functional.
The test system of the next data set is frog. Put plainly: Tested for its effect on contraction of frog rectus abdominis muscle, expressed as equipotent molar ratio relative to carbamylcholine; Inactive. The class given is functional, tissue-based. In short, it runs like this:
as §1

For data set [7], the species on record is Cavia porcellus. Put plainly: Percent occupancy for 50% response calculated from (100 x ED50)/(KA+ED50). Type of data set: functional. In short, it runs like this:
(§2)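 Isolated guinea pig ileum. Control agonist dose-response curves were run, then tissue treated with propylbenzilylcholine mustard 2×10⁻⁸ M for 15–20 min, cutting maximal response by 20–80%. Double-reciprocal plots of equieffective agonist concentrations before and after treatment gave K_A (Furchgott method). Relative efficacy was derived from K_A and ED50; occupancy for 50% response was taken as 100ED50/(K_A + ED50).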

The species entered for data set [8] is Cavia porcellus. Put plainly: Relative efficacy calculated from KA and ED50 values. The class given is functional. The method in brief: as §2
Data set [9] deals with T1, Muscarinic acetylcholine receptor (Homo sapiens). Conditions: Cavia porcellus; Ileum.
Data set [10] shares this target. Conditions: Cavia porcellus; Ileum. This is another data set of the same source.

Active and inactive are the calls of the source. The rule behind the calls is not given here.

Broadly, the LD50 is the dose at which mortality reaches 50%. The low end stands for a more toxic substance, the high end for a less toxic substance.

With `C[C@@H](C#CCN1CCCC1)N1CCCC1=O`, the ED50 in the data set filed under Mus musculus [1] amounted to 20 µmol/kg.
On to `C[C@@H]1CCC(=O)N1CC#CC[N+](C)(C)C.[I-]`, for which the median lethal dose (LD50) in data set [2] was 8.9 µmol/kg. Also, the EPMR came to 10 in [3] and 1.2 in data set [4]. In data set [5], the ED50 was determined as 0.076.
`C[C@H]1CCC(=O)N1CC#CCN1CCCC1` displayed an LD50 in data set [2] of 40 µmol/kg. Moreover, the EPMR in [3] is 132. In addition, the ED50 in the data set listed under Mus musculus [6] turned out to be 66 µmol/kg; in the data set listed under Mus musculus [1], 4.2 µmol/kg.
For the compound `C[C@H]1CCC(=O)N1CC#CCN(C)C`, in data set [2], the LD50 turned out to be 183 µmol/kg. For the same compound, the EPMR in data set [4] stood at 73.9. Further, the ED50 in the data set filed under Mus musculus [1] stood at 50 µmol/kg; in data set [5], 4.6 µM l-1. Further, the EPMR result with frog was “inactive”.
In data set [2], `O=C1CCCN1CC#CCN1CCCC1` [OXOTREMORINE] returned an LD50 of 6.7 µmol/kg. Moreover, the results for the EPMR in data set [3] and in [4] were 49 and 0.42, respectively. The Occupancy in the data set filed under Cavia porcellus [7] is given as 3.5%. For the same compound, the Relative efficacy in the data set listed under Cavia porcellus [8] was 1. Further, the ED50 in [9] came to 0.026 µM l-1. Besides, the KA in data set [10] worked out at 0.68.
With `C[C@@H]1CCC(=O)N1CC#CCN1CCCC1`, in data set [2], the 50% lethal dose (LD50) was 45 µmol/kg. Moreover, in data set [3], the EPMR stood at 141. In addition, the ED50 in the data set listed under Mus musculus [6] came to 4.8 µmol/kg; in the data set listed under Mus musculus [1], 0.19 µmol/kg.
`C[C@H]1CCC(=O)N1CC#CC[N+](C)(C)C.[I-]`: in data set [2], the LD50 was determined as 3.5 µmol/kg. The EPMR in data set [3] is 8.8; in [4], 20. In addition, in data set [5], the ED50 turned out to be 1.3.
For the compound `CN1[C@@H]2CC[C@H]1C[C@@H](OC(=O)C(CO)c1ccccc1)C2` (stereo partly drawn) [ATROPINE], the ED50 in the data set filed under Mus musculus [1] turned out to be 0.86 µmol/kg.
`C[C@@H]1CCC(=O)N1CC#CCN(C)C`: the 50% lethal dose (LD50) in data set [2] was 426 µmol/kg. In addition, the EPMR in [4] stood at 4.6. Besides, in the data set listed under Cavia porcellus [7], the Occupancy is 11%. For the same compound, the Relative efficacy in the data set listed under Cavia porcellus [8] is recorded as 0.29. In addition, the ED50 turned out to be 2.4 µmol/kg in the data set filed under Mus musculus [1] and 0.29 µM l-1 in [5]. In data set [5], this compound displayed a KA of 2.34. For the same compound, the EPMR result in the data set on frog is “inactive”.
Turning to `CN(C)CC#CCN1CCCC1=O`, in the data set filed under Cavia porcellus [7], the Occupancy was 0.55%. Also, the Relative efficacy in the data set filed under Cavia porcellus [8] is reported as 6.51. The KA in data set [10] worked out at 22.9 µM l-1.
As to `C[C@H](C#CCN1CCCC1)N1CCCC1=O`, the ED50 in the data set listed under Mus musculus [1] is 0.26 µmol/kg.
Turning to `CC1CCC(=O)N1CC#CCN1CCCC1` (racemic), the EPMR in [3] is on record as 116. In addition, the ED50 in the data set filed under Mus musculus [6] came out at 9 µmol/kg; in the data set listed under Mus musculus [1], 0.4 µmol/kg.
For `CC1CCC(=O)N1CC#CCN(C)C` (racemic), the EPMR in data set [4] turned out to be 8.8. The ED50 in the data set filed under Mus musculus [1] amounted to 5.5 µmol/kg; in [5], 0.55 µM l-1.
